From the EternaBench riboswitch data come the findings set out here.

The test system of the data set is MS2 coat protein. The experiment in a line: apparent Kd, MS2 coat protein; higher = weaker binding; RNA-MaP array; FMN 200 µM where present. In outline:
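Green signal was scaled to red-channel RNA signal and control-cluster median Fmax, and the apparent Kd was taken as the median of filtered per-cluster binding-curve fits. The binding series used SNAP-549-labelled MS2 coat protein from 0.7 or 1.5 nM, doubling to 3 µM, on designs transcribed by stalled E. coli RNA polymerase on Illumina sequencing-chip clusters. Each series ran without and then with constant ligand in 100 mM Tris-HCl pH 7.5, 80 mM KCl, 4 mM MgCl2, BSA, DTT, yeast tRNA and Tween-20.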

Setting [1] is: designed as: OFF switch for flavin mononucleotide, no ligand.
[2] abbreviates: ligand present: flavin mononucleotide, designed as: OFF switch for flavin mononucleotide.
[3] abbreviates: designed as: ON switch for flavin mononucleotide, no ligand.
[4] abbreviates: ligand present: flavin mononucleotide, designed as: ON switch for flavin mononucleotide.

Usually apparent Kd stands for the concentration giving half-maximal binding under the conditions of the assay.

“CCGACCCAAGGAUAUUGUACUGCUGACAUGAGGAUCACCCAUGUAUGUUAACUCGGCCGACGAGAAGGUGGCGACA”: the “apparent Kd” value reads like this: under setting [1], 26.8 nM; under setting [2], 23.9 nM.

For the sequence “UGGUAACAUGAGGAUCACCCAUGUCAGGAUAUCAGGAAGAGGAGAGGAGAGGAGAAGAUGAGAAGGGACUAUAU”, the “apparent Kd” value runs as follows: under setting [1], 27.2 nM; under setting [2], 21.9 nM.

Take “GGUGGACAUGAGGAUCACCCAUGUGAGGAUAUCGGCUAUCUACUCGCUGACGGUUGCUCGAGAAGGCACAUUGU”: the “apparent Kd” value reads like this: under setting [1], 126 nM; under setting [2], 206 nM.

Turning to “UGAAUAAUGUUAGGAUAUACAUGAGGAAUCCUCGUAGAAGGAACAUGACAUGAGGAUCACCCAUGUAGCGCUCAGAAGAGCGCA”, the “apparent Kd” value was determined as 140 nM under setting [3] and 135 nM under setting [4].

In the case of “GUGGUCAGACAUGAGGAUCACCCAUGUGGAAUAAAUAACGAACAGGAUAUGCAAUAUAGGAUAUAGUAGAAGGGUUGAUUGGUG”, the “apparent Kd” value under setting [3] came to 104 nM and the “apparent Kd” value under setting [4] turned out to be 138 nM.

For the sequence “UGAAAUCAUGUAGGAUAUGCAUGGCGAAGCUACGCAGAAGGACAUGAGGAUCACCCAUGUUCUAGCUACCGAGUACGGUGGCAA”, the “apparent Kd” value came out at 23.1 nM under setting [1] and 121 nM under setting [2].

Regarding “UCUGGUCGAGGAUAUACAAUCGUGCUUCGGCACGUAAGAUCACAUGAGGAUCACCCAUGUAGAAGGUGACCAGA”, the “apparent Kd” value reads like this: under setting [1], 27.1 nM; under setting [2], 131 nM.

For the sequence “GCGUAAUUGAUCCUAUUUACCAACAUGAGGAUCACCCAUGUGCAGGAUAUGCUAAAGAUAGAUAAGCAGAAGGGCAUUUACCGC”, the “apparent Kd” value is, setting by setting: under setting [1], 47 nM; under setting [2], 211 nM.

As to “AAAUUUAACGAAGGAUAUACUAACAUGAGGAUCACCCAUGUGUGCUUCGUGUUGCUGAAAUUCGGGUAGAAGGUCGUAUACAUA”, the “apparent Kd” value under setting [1] came to 54.8 nM and the “apparent Kd” value under setting [2] came to 145 nM.

On to “AAAACACAUGAGGAUCACCCAUGUGAGGAUAUGUUCAUUGUGAGCAAACUUAUGAUGAACAGAAGGCACAUAAA”, for which the “apparent Kd” value was determined as 45.5 nM under setting [1] and 50.7 nM under setting [2].

Regarding “AGGAAACAUGAGGAUCACCCAUGUAAAAAAGUGGGAGGAUAUACUAGAAGAAACAAAAUAGUAGAAGGCCUAAAAA”, the “apparent Kd” value was found to be 47.3 nM under setting [3] and 24.9 nM under setting [4].

Take “UGAAUGUGAGGAUAUGGUGAGUAGUGCCUGAGCGCUGCUCACCAGAAGGCACAUGAGGAUCACCCAUGUACUUG”: the “apparent Kd” value runs as follows: under setting [1], 66.9 nM; under setting [2], 215 nM.

Take “AAUUGACACGUAGGAUAUCGAUCUAUAUUAACUCGAGAAGGACGUACAUGAGGAUCACCCAUGUUUAAUGGAGUAGAUAAGUUG”: the “apparent Kd” value was 102 nM under setting [1] and 289 nM under setting [2].

As to “CUAUGCCGAACAGGAUAUUCGAUCAAAAGGAUAGAAGAAGGGUUACAUGAGGAUCACCCAUGUAUGCACAUGAGGAUCCCUUAA”, the “apparent Kd” value by setting is: under setting [1], 255 nM; under setting [2], 296 nM.

As to “CCAGCGUAUGUGAGGAUAUGCUGGUCCUUGGAUCAGCAGAAGGCACAUGAGGAUCACCCAUGUGAUAACGUUGG”, the “apparent Kd” value was determined as 59.5 nM under setting [1] and 261 nM under setting [2].

“GCGUUGAACGAGAAGGCCAAUACAUGAGGAUCACCCAUGUUAAGUUGUUUUGGAGGAUAUCGAACACAUUCAAUAUUGCAACGC”: the “apparent Kd” value under setting [1] was 6.06 nM and the “apparent Kd” value under setting [2] was 5.65 nM.

In the case of “UCUGCCGCCGUGAGGAUAUGCCCGCGCGCCCGCGGGCAGAAGGCACAUGAGGAUCACCCAUGUCCCGCGGCUUU”, the “apparent Kd” value under setting [1] amounted to 15.1 nM and the “apparent Kd” value under setting [2] was determined as 39.5 nM.

On to “ACAUGAGGAUCACCCAUGUUGAUAGUAGAAGGGACAGAGAAGAAGAAACAUGAGGAUCACCCAUGUCAGGAUAUGCGAAUUGGA”, for which the “apparent Kd” value amounted to 36.4 nM under setting [3] and 33.6 nM under setting [4].

“AGAGAGUGACAGAAGGGCAAGCUCGAAAGCGGAGAACGCGAACGAGCUUGCAGGAUAUGUUGAACAUGAGGAUCACCCAUGUCA”: the “apparent Kd” value runs as follows: under setting [3], 7.79 nM; under setting [4], 6.41 nM.

Turning to “AGUAACAUGCUCAACAUGAGGAUCACCCAUGUACUCUCUUGUAAGGAUAUACAAUCGUAUUGAUAGUAGAAGGUACCAAUUAAG”, the “apparent Kd” value by setting is: under setting [3], 52.7 nM; under setting [4], 51.9 nM.

Turning to “GUUGGCUGAGGAUAUGCUUGCAUGCUUUUGUGUUGCGGGUGACAUGAGGAUCACCCAUGUAGAAGGUGGUCGGC”, the “apparent Kd” value runs as follows: under setting [1], 1040 nM; under setting [2], 817 nM.

For the sequence “AAAAAGGGAGGAUAUACAUGAGGAUCACCCAUGUAAAAAAAAACAAAAAAAAAAAAAAGUAGAAGGCCCAAAAA”, the “apparent Kd” value was determined as 54.8 nM under setting [1] and 47.8 nM under setting [2].

As to “UGGAUCAUCGGAGGAUAUCAUGUAGAUACAUGAGGAUCACCCAUGUCGAUGGAGACAUCGGAGAUUGAGAAGGCCGAUGAUCCU”, the “apparent Kd” value under setting [3] turned out to be 543 nM and the “apparent Kd” value under setting [4] is 30.9 nM.

Take “GACUUGUUAGGAUAUCUUACAUUUGCAUCAUAGUAACCUUUGGAGAAGGGACAUGAGGAUCACCCAUGUUUGGU”: the “apparent Kd” value reads like this: under setting [1], 62.3 nM; under setting [2], 53.5 nM.

For the sequence “GGAUGACAAAGUCAUCCCUGACGGACAUGAGGAUCACCCAUGUAGGAUAUGCUACUCAAAGAGUAGCAGAAGGACAUGUGUCUU”, the “apparent Kd” value was 35.5 nM under setting [1] and 206 nM under setting [2].

“CAGAAGUCAGGAUAUCCAUGGCGGCACUUGCGUGGUGGCGUGGAGAAGGGACAUGAGGAUCACCCAUGUAAAGG”: the “apparent Kd” value was determined as 171 nM under setting [1] and 237 nM under setting [2].

“GACGGUGAUGUAGGAUAUACGCUGGAAUACAGCGUAGAAGGACAUGAGGAUCACCCAUGUAAAGUGUCUCUAAAUAACACCGUC”: the “apparent Kd” value by setting is: under setting [1], 21.5 nM; under setting [2], 47.2 nM.

Regarding “GUUACAUGAGGAUCACCCAUGUAUGUGUGGGAGUAAGUGUCUUAGGAUAUCUAUGAUUUAAAUUAAGAGAAGGAAGAUUGUUGU”, the “apparent Kd” value runs as follows: under setting [3], 101 nM; under setting [4], 117 nM.

Regarding “UGUCCAUAGCAGAAGGACAUGAAUAAAUAUGAAAACAUGAGGAUCACCCAUGUAGGAUAUGCUAUGGACUAAGAGCGAAAGCUC”, the “apparent Kd” value by setting is: under setting [1], 7.68 nM; under setting [2], 49.3 nM.

Take “AUCAGCUCGUCAGGAUAUACGUCACUGCGUCAGCAGUGUGGUGAGAUCACAUGAGGAUCACCCAUGUAGAAGGGACGAGCUGAU”: the “apparent Kd” value by setting is: under setting [1], 376 nM; under setting [2], 300 nM.

Take “AAAAAGGUAGGAUAUACGAGGAGAAAUAAUAAAUAAAUAAAACAUGAGGAUCACCCAUGUAGAAGGACCAAAAA”: the “apparent Kd” value runs as follows: under setting [1], 26.1 nM; under setting [2], 26.8 nM.

With “AGUGACUACGUAGGAUAUUAAUUCAUGGACUACAUGAGGAUCACCCAUGUUUAUUUAACAUCAGCUGAGAAGGACGUGGUCACA”, the “apparent Kd” value by setting is: under setting [3], 28.1 nM; under setting [4], 10.6 nM.

As to “GACAUUGACAAGAAGGCAAACAUGAGGAUCACCCAUGUUCUGCAUGUAUAUUGAGGAUAUUGCCAAUGCAUGUGGAUCACCCAA”, the “apparent Kd” value was found to be 6.63 nM under setting [1] and 10.8 nM under setting [2].

Regarding “GGAUCGAGUGUGAGGAUAUGCUGGUCCUUGGAUCAGCAGAAGGCACAUGAGGAUCACCCAUGUGAAGACGAUCC”, the “apparent Kd” value is, setting by setting: under setting [1], 23.6 nM; under setting [2], 187 nM.

Take “GUCAGCUCGUGAGGAUAUACAUGAGGAUCACCCAUGUGAUCAAUAGCAGCUUCGGCUGCAUACAUGUAGAAGGCACGAGCUGAU”: the “apparent Kd” value reads like this: under setting [1], 43.1 nM; under setting [2], 62.9 nM.

Regarding “GACACCGUGUAGAAGGACCAGUGCGCUACUAUGGUAGGAUAUACAUGAGGAUCACCCAUGUGACGGCUUUCGGUGGGAGCAGUG”, the “apparent Kd” value by setting is: under setting [1], 10.9 nM; under setting [2], 19.8 nM.

Regarding “AUAAGCUCGUCAGGAUAUACAACACUGUGUAAGCAGUGUGGUAUGAUCACAUGAGGAUCACCCAUGUAGAAGGGACGAGCUUAU”, the “apparent Kd” value was 6.33 nM under setting [1] and 43.4 nM under setting [2].

For the sequence “AUCCGGCGUGUAGGAUAUGGAUCCGAUUAGGAUCCAGAAGGACAUGAGGAUCACCCAUGUACAUGUAAACAGUCAUCACCGGAU”, the “apparent Kd” value under setting [1] was determined as 6.59 nM and the “apparent Kd” value under setting [2] was found to be 14 nM.

Consider “GGAGCCCAGUCAGGAUAUGUAACGCUAAGGCUGUUACAUGAGGAUCACCCAUGUUUCACCGUGAAACAGAAGGGACAAUUGGCG”, for which the “apparent Kd” value runs as follows: under setting [3], 500 nM; under setting [4], 147 nM.

Turning to “GCCAUCAUAUGAGGAUAUGACACCGAAACGGUGUCAGAAGGCAUGUCGAUAGACAUGAGGAUCACCCAUGUUUAGAUGAUGGCA”, the “apparent Kd” value came out at 104 nM under setting [3] and 21.5 nM under setting [4].

Turning to “AAGAAGUGAGGAUAUGGCCGGGUCCCUGGGUUUGGACCCGGCCAGAAGGCACAUGAGGAUCACCCAUGUAAGAA”, the “apparent Kd” value came to 24 nM under setting [1] and 46.3 nM under setting [2].

On to “AAAAUCUAUACAGGAUAUCCAUACGCUGCAUACGGAGAAGGGUAACAAUCAUGAGGACAUGAGGAUCACCCAUGUUGUGACCAU”, for which the “apparent Kd” value runs as follows: under setting [3], 232 nM; under setting [4], 76.1 nM.

In the case of “GGAUUACAUGAGGAUCACCCAUGUGAGGAUAUCGAUGUCCCUAGGAGCGUGCGGGACUCGAGAAGGCACUUGGA”, the “apparent Kd” value is, setting by setting: under setting [1], 39.7 nM; under setting [2], 234 nM.

With “AUUAUAAAGGUAGGAUAUAGUAUUAUAAUUAAAUUAGAAGGAUCUCACAUGAGGAUCACCCAUGUAAGAGGAUCACCCAUGUAU”, the “apparent Kd” value came to 9.64 nM under setting [1] and 9.62 nM under setting [2].

As for “UUUAUAUAGUAAGGAUAUGUAUUAAUUUUAUAGACAGAAGGUACUGACAUGAGGAUCACCCAUGUUUUAGUGUGGGCAUGUAGU”, the “apparent Kd” value under setting [1] was 358 nM and the “apparent Kd” value under setting [2] was 549 nM.

As to “GGAUAGGAUAGAGGAUAUACGUGCUAGAGAUACUAGCAAAAUUUCCUCACAUGAGGAUCACCCAUGUAGAAGGCUGUCCUAUCG”, the “apparent Kd” value came to 10.6 nM under setting [1] and 193 nM under setting [2].

As for “GCUGUAUAUGAGAAGGCGAUCAUGAAACAUGAUCGAGGAUAUCAUGUAAACAUGAGGAUCACCCAUGUAUGGGUAUUAAGCAGC”, the “apparent Kd” value runs as follows: under setting [3], 280 nM; under setting [4], 46.6 nM.

As for “GUGGAGUACGUAGGAUAUGUAGGAUAUUCCUACAUGAGGAUCACCCAUGUUUACAUGGAAGAAGGACAGAAGGACGUGCUCCAG”, the “apparent Kd” value reads like this: under setting [3], 1430 nM; under setting [4], 14.3 nM.
